Laboratory results: ChEMBL document CHEMBL3593182, “Phytochemical Investigation of the Constituents Derived from the Australian Plant Macropidia fuliginosa” (2015)
Calls of active or inactive are those of the source. No cut-off for these calls is given here.

How the values were obtained:
Escherichia coli [1] = test: Antimicrobial activity against Escherichia coli ATCC 25922 assessed as zone of inhibition at 3675 uM incubated overnight at 37 degC; type: functional, organism-based
Outline: (§1)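 Pure isolates screened against a panel of five bacteria and one fungus, each at a single concentration within 1639–5230 μM. A commercial antibiotic and antifungal agent were tested in parallel as references. Growth inhibition was recorded as the zone of inhibition.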

Staphylococcus aureus [2] = test: Antimicrobial activity against Staphylococcus aureus ATCC 25923 assessed as zone of inhibition at 3675 uM incubated overnight at 37 degC; type: functional, organism-based; outline: as §1
Candida albicans [3] = test: Antimicrobial activity against Candida albicans ATCC 10231 assessed as zone of inhibition at 3675 uM incubated overnight at 37 degC; type: functional, organism-based; outline: as §1
Pseudomonas aeruginosa [4] = test: Antimicrobial activity against Pseudomonas aeruginosa ATCC 27853 assessed as zone of inhibition at 3675 uM incubated overnight at 37 degC; type: functional, organism-based; outline: as §1
Staphylococcus aureus [5] = test: Antimicrobial activity against methicillin-resistant Staphylococcus aureus 344/2-32 assessed as zone of inhibition at 3675 uM incubated overnight at 37 degC; type: functional, organism-based
Streptococcus pyogenes [6] = test: Antimicrobial activity against Streptococcus pyogenes 345/1 assessed as zone of inhibition at 3675 uM incubated overnight at 37 degC; type: functional, organism-based
Pseudomonas aeruginosa [7] = test: Antimicrobial activity against Pseudomonas aeruginosa ATCC 27853 assessed as zone of inhibition at 1639 uM incubated overnight at 37 degC; type: functional, organism-based; outline: as §1
Staphylococcus aureus [8] = test: Antimicrobial activity against methicillin-resistant Staphylococcus aureus 344/2-32 assessed as zone of inhibition at 1639 uM incubated overnight at 37 degC; type: functional, organism-based
Staphylococcus aureus [9] = test: Antimicrobial activity against Staphylococcus aureus ATCC 25923 assessed as zone of inhibition at 1639 uM incubated overnight at 37 degC; type: functional, organism-based; outline: as §1
Escherichia coli [10] = test: Antimicrobial activity against Escherichia coli ATCC 25922 assessed as zone of inhibition at 1639 uM incubated overnight at 37 degC; type: functional, organism-based; outline: as §1
Candida albicans [11] = test: Antimicrobial activity against Candida albicans ATCC 10231 assessed as zone of inhibition at 1639 uM incubated overnight at 37 degC; type: functional, organism-based; outline: as §1
Streptococcus pyogenes [12] = test: Antimicrobial activity against Streptococcus pyogenes 345/1 assessed as zone of inhibition at 1639 uM incubated overnight at 37 degC; type: functional, organism-based; outline: as §1
Streptococcus pyogenes [13] = test: Antimicrobial activity against Streptococcus pyogenes 345/1 assessed as zone of inhibition at 2762 uM incubated overnight at 37 degC; type: functional; conditions: read-out: IZ; outline: as §1
Staphylococcus aureus [14] = test: Antimicrobial activity against methicillin-resistant Staphylococcus aureus 344/2-32 assessed as zone of inhibition at 2762 uM incubated overnight at 37 degC; type: functional, organism-based
Pseudomonas aeruginosa [15] = test: Antimicrobial activity against Pseudomonas aeruginosa ATCC 27853 assessed as zone of inhibition at 2762 uM incubated overnight at 37 degC; type: functional, organism-based; outline: as §1
Candida albicans [16] = test: Antimicrobial activity against Candida albicans ATCC 10231 assessed as zone of inhibition at 2762 uM incubated overnight at 37 degC; type: functional, organism-based; outline: as §1
Escherichia coli [17] = test: Antimicrobial activity against Escherichia coli ATCC 25922 assessed as zone of inhibition at 2762 uM incubated overnight at 37 degC; type: functional, organism-based; outline: as §1
Staphylococcus aureus [18] = test: Antimicrobial activity against Staphylococcus aureus ATCC 25923 assessed as zone of inhibition at 2762 uM incubated overnight at 37 degC; type: functional; conditions: read-out: IZ; outline: as §1
Streptococcus pyogenes [19] = test: Antimicrobial activity against Streptococcus pyogenes 345/1 assessed as zone of inhibition at 1724 uM incubated overnight at 37 degC; type: functional; conditions: read-out: IZ; outline: as §1
Staphylococcus aureus [20] = test: Antimicrobial activity against Staphylococcus aureus ATCC 25923 assessed as zone of inhibition at 1724 uM incubated overnight at 37 degC; type: functional, organism-based; outline: as §1
Escherichia coli [21] = test: Antimicrobial activity against Escherichia coli ATCC 25922 assessed as zone of inhibition at 1724 uM incubated overnight at 37 degC; type: functional; conditions: read-out: IZ; outline: as §1
Candida albicans [22] = test: Antimicrobial activity against Candida albicans ATCC 10231 assessed as zone of inhibition at 1724 uM incubated overnight at 37 degC; type: functional, organism-based; outline: as §1
Staphylococcus aureus [23] = test: Antimicrobial activity against methicillin-resistant Staphylococcus aureus 344/2-32 assessed as zone of inhibition at 1724 uM incubated overnight at 37 degC; type: functional, organism-based
Pseudomonas aeruginosa [24] = test: Antimicrobial activity against Pseudomonas aeruginosa ATCC 27853 assessed as zone of inhibition at 1724 uM incubated overnight at 37 degC; type: functional; conditions: read-out: IZ; outline: as §1
Pseudomonas aeruginosa [25] = test: Antimicrobial activity against Pseudomonas aeruginosa ATCC 27853 assessed as zone of inhibition at 2211 uM incubated overnight at 37 degC; type: functional, organism-based; outline: as §1
Staphylococcus aureus [26] = test: Antimicrobial activity against Staphylococcus aureus ATCC 25923 assessed as zone of inhibition at 2211 uM incubated overnight at 37 degC; type: functional; conditions: read-out: IZ; outline: as §1
Candida albicans [27] = test: Antimicrobial activity against Candida albicans ATCC 10231 assessed as zone of inhibition at 2211 uM incubated overnight at 37 degC; type: functional, organism-based; outline: as §1
Streptococcus pyogenes [28] = test: Antimicrobial activity against Streptococcus pyogenes 345/1 assessed as zone of inhibition at 2211 uM incubated overnight at 37 degC; type: functional; conditions: read-out: IZ; outline: as §1
Staphylococcus aureus [29] = test: Antimicrobial activity against methicillin-resistant Staphylococcus aureus 344/2-32 assessed as zone of inhibition at 2211 uM incubated overnight at 37 degC; type: functional, organism-based
Escherichia coli [30] = test: Antimicrobial activity against Escherichia coli ATCC 25922 assessed as zone of inhibition at 2211 uM incubated overnight at 37 degC; type: functional, organism-based; outline: as §1

SMILES: O=C1C(O)=Cc2cccc3ccc(-c4ccccc4)c1c23
- inhibition zone (IZ) (Escherichia coli [1]): inactive
- inhibition zone (IZ) (Staphylococcus aureus [2]): inactive
- inhibition zone (IZ) (Candida albicans [3]): inactive
- inhibition zone (IZ) (Pseudomonas aeruginosa [4]): inactive
- inhibition zone (IZ) (Staphylococcus aureus [5]): inactive
- inhibition zone (IZ) (Streptococcus pyogenes [6]): inactive

SMILES: C[C@@H]1O[C@@H](OC[C@H]2O[C@@H](Oc3c(-c4ccc(O)c(O)c4)oc4cc(O)cc(O)c4c3=O)[C@H](O)[C@@H](O)[C@@H]2O)[C@H](O)[C@H](O)[C@H]1O
- inhibition zone (IZ) (Pseudomonas aeruginosa [7]): inactive
- inhibition zone (IZ) (Staphylococcus aureus [8]): inactive
- inhibition zone (IZ) (Staphylococcus aureus [9]): inactive
- inhibition zone (IZ) (Escherichia coli [10]): inactive
- inhibition zone (IZ) (Candida albicans [11]): inactive
- inhibition zone (IZ) (Streptococcus pyogenes [12]): inactive

SMILES: O=Cc1cc(O)c2c(-c3cc(O)cc(O)c3)c(-c3ccc(O)cc3)oc2c1
- zone of inhibition at 2762 µM (Streptococcus pyogenes [13]): 1 mm
- inhibition zone (IZ) (Staphylococcus aureus [14]): inactive
- inhibition zone (IZ) (Pseudomonas aeruginosa [15]): inactive
- inhibition zone (IZ) (Candida albicans [16]): inactive
- inhibition zone (IZ) (Escherichia coli [17]): inactive
- zone of inhibition at 2762 µM (Staphylococcus aureus [18]): 1 mm

SMILES: O=C(/C=C/c1ccc(O)cc1)OC[C@H]1O[C@@H](Oc2cc(O)cc3c2C(=O)CC(c2ccc(O)cc2)O3)[C@H](O)[C@@H](O)[C@@H]1O (stereo not given in full)
- zone of inhibition at 1724 µM (Streptococcus pyogenes [19]): 1 mm
- inhibition zone (IZ) (Staphylococcus aureus [20]): inactive
- zone of inhibition at 1724 µM (Escherichia coli [21]): 1 mm
- inhibition zone (IZ) (Candida albicans [22]): inactive
- inhibition zone (IZ) (Staphylococcus aureus [23]): inactive
- zone of inhibition at 1724 µM (Pseudomonas aeruginosa [24]): 10 mm

SMILES: Oc1ccc(/C=C/c2cc(O)c3c(-c4cc(O)cc(O)c4)c(-c4ccc(O)cc4)oc3c2)cc1
- inhibition zone (IZ) (Pseudomonas aeruginosa [25]): inactive
- zone of inhibition at 2211 µM (Staphylococcus aureus [26]): 2 mm
- inhibition zone (IZ) (Candida albicans [27]): inactive
- zone of inhibition at 2211 µM (Streptococcus pyogenes [28]): 1 mm
- inhibition zone (IZ) (Staphylococcus aureus [29]): inactive
- inhibition zone (IZ) (Escherichia coli [30]): inactive
